In ChEMBL document CHEMBL1152782, “Rational modification of a candidate cancer drug for use against Chagas disease” (J Med Chem, 2009):
Calls of active or inactive are those of the source. The rule behind the calls is not given here.

How the values were obtained:
[1] = Ratio of IC50 for rat recombinant protein farnesyltransferase to EC50 for Trypanosoma cruzi Tulahuen expressing beta-galactosidase
Trypanosoma cruzi [2] = experiment: Antitrypanosomal activity against Trypanosoma cruzi Tulahuen amastigotes expressing beta-galactosidase in mouse 3T3 fibroblast after 7 days by […]; format: functional, organism-based; details: 168 h
[3] = Inhibition of rat recombinant protein farnesyltransferase expressed in Sf9 cells by [3H]-scintillation proximity assay
[4] = molecular target: Sterol 14-alpha demethylase (Trypanosoma cruzi (strain CL Brener)) (UniProt Q7Z1V1); experiment: Inhibition of Trypanosoma cruzi recombinant sterol 14-alpha-demethylase assessed as drug/enzyme molar ratio required to produce 50 percent decrease in turnover number
Sterol 14-alpha demethylase (Trypanosoma cruzi (strain CL Brener)), sequence (Q7Z1V1 whole entry, looked up): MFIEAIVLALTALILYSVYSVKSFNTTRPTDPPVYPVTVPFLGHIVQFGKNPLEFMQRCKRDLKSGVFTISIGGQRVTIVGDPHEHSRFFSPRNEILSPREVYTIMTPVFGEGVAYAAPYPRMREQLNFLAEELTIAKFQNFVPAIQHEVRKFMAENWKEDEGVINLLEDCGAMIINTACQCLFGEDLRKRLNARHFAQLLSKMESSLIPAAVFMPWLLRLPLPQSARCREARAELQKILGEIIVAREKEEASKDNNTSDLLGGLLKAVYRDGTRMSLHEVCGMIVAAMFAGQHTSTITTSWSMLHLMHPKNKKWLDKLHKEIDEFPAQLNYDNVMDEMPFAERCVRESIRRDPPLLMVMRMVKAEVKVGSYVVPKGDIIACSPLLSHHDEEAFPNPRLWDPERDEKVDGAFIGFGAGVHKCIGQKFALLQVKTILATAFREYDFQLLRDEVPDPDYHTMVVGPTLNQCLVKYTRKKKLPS

[5] = molecular target: T1, Lanosterol 14-alpha demethylase (Homo sapiens, UniProt Q16850); experiment: Inhibition of human sterol 14-alpha-demethylase assessed as drug/enzyme molar ratio required to produce 50 percent decrease in turnover number
T1 sequence (Q16850 whole entry): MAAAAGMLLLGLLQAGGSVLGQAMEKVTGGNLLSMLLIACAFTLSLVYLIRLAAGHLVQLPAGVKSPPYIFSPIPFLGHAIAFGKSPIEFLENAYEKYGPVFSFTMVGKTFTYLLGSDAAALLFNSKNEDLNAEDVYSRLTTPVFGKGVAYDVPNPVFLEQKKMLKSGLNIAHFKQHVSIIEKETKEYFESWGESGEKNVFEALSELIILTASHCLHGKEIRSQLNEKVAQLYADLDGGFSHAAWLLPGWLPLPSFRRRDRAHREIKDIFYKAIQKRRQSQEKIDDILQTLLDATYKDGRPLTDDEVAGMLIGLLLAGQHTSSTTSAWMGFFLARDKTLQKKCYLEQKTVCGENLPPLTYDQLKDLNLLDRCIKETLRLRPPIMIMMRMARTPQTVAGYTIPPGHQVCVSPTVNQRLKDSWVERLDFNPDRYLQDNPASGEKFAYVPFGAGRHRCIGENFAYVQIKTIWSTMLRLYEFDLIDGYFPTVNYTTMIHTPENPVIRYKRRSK

Cytochrome P450 3A4 = Cytochrome P450 3A4 (Homo sapiens, UniProt P08684); experiment: Inhibition of human recombinant CYP3A4; format: ADME
Cytochrome P450 3A4, sequence (P08684 whole entry): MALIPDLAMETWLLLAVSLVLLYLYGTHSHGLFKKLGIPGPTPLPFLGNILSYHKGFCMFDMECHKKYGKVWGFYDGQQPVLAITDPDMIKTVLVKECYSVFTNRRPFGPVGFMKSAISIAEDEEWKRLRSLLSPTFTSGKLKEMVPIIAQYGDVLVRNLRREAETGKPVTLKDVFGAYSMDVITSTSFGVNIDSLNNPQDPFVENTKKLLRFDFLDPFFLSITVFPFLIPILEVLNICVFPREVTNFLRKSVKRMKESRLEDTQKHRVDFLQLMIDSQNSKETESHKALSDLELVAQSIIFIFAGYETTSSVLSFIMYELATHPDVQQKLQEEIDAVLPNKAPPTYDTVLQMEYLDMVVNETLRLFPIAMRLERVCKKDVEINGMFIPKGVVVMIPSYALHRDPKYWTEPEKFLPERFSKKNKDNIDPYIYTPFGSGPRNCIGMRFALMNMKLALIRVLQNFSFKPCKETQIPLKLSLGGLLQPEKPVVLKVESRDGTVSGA

Mus musculus = experiment: Toxicity in BALB/c mouse at 50 mg/kg, po administered twice a day; format: organism-based; set-up: dose 50 mg/kg, route oral; details: in vivo
Procedure, shortened: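 Infected female BALB/c mice given oral gavage in 20% hydroxypropyl beta-cyclodextrin, 100 mg/kg twice daily days 8–13 then 50 mg/kg twice daily days 14–27; monitored for weight loss and adverse effects.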

Trypanosoma cruzi [6] = experiment: Antitrypanosomal activity against Trypanosoma cruzi Tulahuen trypomastigotes infected in BALB/c mouse assessed as suppression of parasitemia at 100 mg/kg, po after 7 days of infection for 8 to 27 days measured weekly for 8 weeks by microscopy; format: functional, organism-based; set-up: dose 100 mg/kg
Procedure, shortened: (§1)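 Female BALB/c mice (7–8 weeks) infected subcutaneously with 5×10^3 Tulahuen trypomastigotes; oral gavage from day 8, groups of 5–6, for 20 days. Benznidazole 100 mg/kg once daily days 8–27; test agents 100 mg/kg twice daily days 8–13 then 50 mg/kg twice daily days 14–27; vehicle 20% hydroxypropyl beta-cyclodextrin twice daily. Parasitemia counted in 5 μL tail blood over 50 high-powered fields.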

Trypanosoma cruzi [7] = experiment: (§2) Antitrypanosomal activity against Trypanosoma cruzi Tulahuen trypomastigotes infected in BALB/c mouse assessed as suppression of parasitemia at 100 mg/kg, po twice a day after 7 days of infection for 8 to 13 days and 50 mg/kg, po for 14 to 27 days measured weekly for 8 weeks by microscopy; format: functional, organism-based
Procedure, shortened: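 Female BALB/c mice, 7–8 weeks old, infected s.c. with 5×10^3 Tulahuen trypomastigotes; parasitemic by day 7. From day 8, groups of 5–6 were gavaged 100 mg/kg twice daily (days 8–13), then 50 mg/kg twice daily (days 14–27), in 20% w/v hydroxypropyl-β-cyclodextrin. Parasitemia read in 5 μL tail blood over 50 high-power fields. Day-103 cardiac blood cultured at 28 °C, checked weekly for 8 weeks.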

[8] = Cmax in BALB/c mouse at 50 mg/kg, po; format: ADME, organism-based; set-up: dose 50 mg/kg, route oral; details: in vivo
Procedure, shortened: (§3)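 Single oral gavage dose of 50 mg/kg, suspended at 10 mg/ml in 20% (w/v) hydroxypropyl beta-cyclodextrin, to uninfected female BALB/c mice (7–8 weeks, ~20 g); timed tail blood, plasma extracted with acetonitrile using an internal standard, quantified by reversed-phase LC-MS (electrospray ion trap); three mice averaged.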

[9] = Elimination half life in BALB/c mouse at 50 mg/kg, po; format: ADME, organism-based; set-up: dose 50 mg/kg, route oral; details: in vivo, read-out: beta t1/2 (converted); procedure, shortened: as §3
Trypanosoma cruzi [10] = experiment: as §2, with “parasitemia in blood culture” for “parasitemia”, “after 100 days” for “weekly for 8 weeks”; format: functional, organism-based; procedure, shortened: as §1
[11] = Terminal half life in po dosed human administered twice a day; format: ADME, organism-based; details: in vivo, read-out: beta t1/2 (converted)

Row | Compound | Ratio IC50/EC50 [1] | EC50 (Trypanosoma cruzi [2]) | IC50 [3] | Activity [4] | Activity [5] | also measured
1 | Cn1cncc1[C@@](N)(c1ccc2ccccc2c1)c1ccc2c(c1)c(-c1cccc(Cl)c1)cc(=O)n2C | 0.4 | 45 nM | 17 nM |  |  | 
2 | Cn1cncc1[C@@](N)(c1ccc(Cl)cc1)c1ccc2c(c1)c(-c1ccccc1)cc(=O)n2C | 0.3 | 12 nM | 4 nM |  |  | 
3 | Cc1c(Cl)cccc1-c1cc(=O)n(C)c2ccc([C@](N)(c3ccc(Cl)cc3)c3cncn3C)cc12 (racemic) | 14 | 21 nM | 294 nM | 0.65 | > 100 | IC50 (Cytochrome P450 3A4): 1300 nM
4 | Cc1ccccc1-c1cc(=O)n(C)c2ccc([C@](N)(c3ccc(Cl)cc3)c3cncn3C)cc12 (racemic) | 13 | 23 nM | 300 nM |  |  | IC50 (Cytochrome P450 3A4): 1350 nM
5 | Cn1cncc1[C@@](N)(c1ccc(Cl)cc1)c1ccc2c(c1)c(-c1cccc3ccccc13)cc(=O)n2C (racemic) |  | 22 nM | 485 nM | 0.85 | > 100 | 
6 | CO[C@](c1ccc(Cl)cc1)(c1ccc2c(c1)c(-c1cccc(Cl)c1C)cc(=O)n2C)c1cncn1C (racemic) | > 8300 | 0.6 nM | > 5000 nM | 0.62 | 48 | Activity (Mus musculus): Non-toxic; Activity (Trypanosoma cruzi [6]): Active; IC50 (Cytochrome P450 3A4): 870 nM; Activity (Trypanosoma cruzi [7]): Active; Cmax [8]: 5 µM; half-life [9]: 4 h; Activity (Trypanosoma cruzi [10]): Active
7 | Cc1cc([C@@](N)(c2ccc3c(c2)c(-c2cccc(Cl)c2)cc(=O)n3C)c2cncn2C)ccc1Cl (racemic) | 0.6 | 23 nM | 13 nM |  |  | 
8 | Cn1cncc1[C@](N)(c1ccc(Cl)cc1)c1ccc2c(c1)c(-c1cccc(Cl)c1)cc(=O)n2C [(S)-TIPIFARNIB] |  |  |  | 0.74 | > 100 | 
9 | CC(=O)N1CCN(c2ccc(OCC3COC(Cn4ccnc4)(c4ccc(Cl)cc4Cl)O3)cc2)CC1 (configuration not stated) [KETOCONAZOLE] |  | 0.3 nM |  | 0.75 | 2.3 | 
10 | CC[C@@H]([C@H](C)O)n1ncn(-c2ccc(N3CCN(c4ccc(OC[C@@H]5CO[C@@](Cn6cncn6)(c6ccc(F)cc6F)C5)cc4)CC3)cc2)c1=O [POSACONAZOLE] |  | 0.3 nM |  |  |  | 
11 | Cn1cncc1[C@@](N)(c1ccc(Cl)cc1)c1ccc2c(c1)c(-c1cccc(Cl)c1)cc(=O)n2C [TIPIFARNIB] |  | 4 nM | 0.7 nM | 0.48 | > 100 | half-life [11]: 16 h; Activity (Trypanosoma cruzi [7]): inactive
